The nature of the data set: Toxicity liver stage against HepG2, at 10uM. In kind it is cell-based. Also noted: test concentration 10 uM, cell line HepG2-A16-CD81EGFP. The note with it: human, HepG2-A16-CD81EGFP cells; read-out: INHIBITION
The method, boiled down:
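Uninfected HepG2-A16-CD81EGFP cells, 3 × 10^3 per well, 1536-well, plated on prespotted compound at 10 μM final, parasite-free screening media added to match infected plates; puromycin 10 μM positive, DMSO 0.5% negative; run in parallel with 48 h PbLuc assay at 37 °C, 5% CO2; viability by CellTiter-Glo luminescence, normalized to controls.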

From ChEMBL document CHEMBL4513216, “Probing the Open Global Health Chemical Diversity Library for Multistage-Active Starting Points for Next-Generation Antimalarials” (ACS Infect Dis, 2020) come the findings set out here.

As to `Cn1c(CN2CCCC(Cn3cncn3)C2)nc2ccccc21` (stereo not given), the cytotoxicity at 10 µM was -6.78%.

Take `CCOc1ncccc1CNCc1c(C)nn(C)c1N(C)C`: the cytotoxicity at 10 µM was -1.35%.

`CCNC(=O)Nc1ccc(N2CCC(OC)CC2)c(C(F)(F)F)c1`: the cytotoxicity at 10 µM worked out at 20.4%.

For `Cc1noc(CN(Cc2cccc(C#N)c2)Cc2ccco2)n1`, the cytotoxicity at 10 µM was 0.554%.

Turning to `COc1ccc(-c2noc(CN3CC(n4cc(C)cn4)C3)n2)cc1`, the cytotoxicity at 10 µM is -5.97%.

`CC(C#N)CN(C)C(=O)c1cn(-c2ccc(Br)cc2)cn1` (stereo not given): the cytotoxicity at 10 µM came to 13.6%.

On to `CC(C(=O)Nc1nccs1)N1CCc2nn(C)c(=O)cc2C1` (stereo not given), for which the cytotoxicity at 10 µM amounted to 9.17%.

With `CCOC(=O)N1CCN(C(=O)C2Cc3ccccc3CN2C)CC1` (stereo not given), the cytotoxicity at 10 µM is -19.2%.

For the compound `COCCNC(=O)Cn1cc(NC(=O)c2cccc(Cl)c2Cl)cn1`, the cytotoxicity at 10 µM is -7.04%.

As for `Cn1nnnc1SCCNC(=O)c1cccc2ccnn12`, the cytotoxicity at 10 µM was -59.1%.

For `Cc1csc(C2CCCN(C(=O)c3c(C)nn4cccnc34)C2)n1` (stereo not given), the cytotoxicity at 10 µM is -10.4%.

`CN(C)c1ncc(-c2ccncc2)c(CCNC(=O)C2CC2)n1`: the cytotoxicity at 10 µM stood at 0.05%.

Regarding `CN(Cc1ccsc1)C(=O)c1cc(S(=O)(=O)N(C)C)ccc1Cl`, the cytotoxicity at 10 µM was 15%.

In the case of `COc1ncc(NCc2cc(C#N)cs2)cc1C(N)=O`, the cytotoxicity at 10 µM is 3.8%.

Consider `Cc1noc(C)c1-c1nc(C2CCCN(C(=O)C(C)C)C2)ccc1CO` (stereo not given), for which the cytotoxicity at 10 µM was found to be 0.983%.

Turning to `CC(C)(C)OC(=O)NCC1CCN(C(=O)c2cc(Cl)c[nH]2)CC1`, the cytotoxicity at 10 µM was -3.26%.

As to `Cc1nc([C@H]2C[C@@H]3CCN(Cc4ccc5c(c4)OCO5)C[C@H]3O2)no1`, the cytotoxicity at 10 µM was -110%.

As to `COc1ncccc1C(=O)N1CCC2(CC1)CC(OC)CO2` (stereo not given), the cytotoxicity at 10 µM is -97%.

Take `CCCNc1c(NC(=O)NCCCOC)c(=O)oc2ccccc12`: the cytotoxicity at 10 µM was -4.52%.

As for `COc1ccc(COCC(=O)N2CCC(c3nncn3C)CC2)cc1`, the cytotoxicity at 10 µM was found to be 4.9%.

On to `Cn1cc(C#N)cc1C(=O)NC1(C#N)CCSCC1`, for which the cytotoxicity at 10 µM is -7.23%.

Regarding `CN(CCn1nc2ccccn2c1=O)CC(=O)N(C)C1CCCCC1`, the cytotoxicity at 10 µM is -138%.

As to `NC(=O)[C@@H]1CCCN1C(=O)c1cn(C/C=C/c2ccccc2)nn1`, the cytotoxicity at 10 µM was 2.32%.

On to `Cc1cc(F)cc2c(NCC(C)(C)C(N)=O)c(C#N)cnc12`, for which the cytotoxicity at 10 µM was -3.25%.

With `CN(C)C(=O)NC[C@@H]1OC[C@H]2CN(Cc3cccc(F)c3)CC[C@H]21`, the cytotoxicity at 10 µM was determined as 4.93%.

For `CC(Cn1cccn1)NS(=O)(=O)Cc1ccc(F)cc1` (stereo not given), the cytotoxicity at 10 µM turned out to be 7.28%.

As for `CC(=O)N1N=C(c2ccncc2)OC1C(=O)N(C)CCc1ccccc1` (stereo not given), the cytotoxicity at 10 µM worked out at 12.9%.

With `Cc1ccc(F)c(N2CCCC(NS(=O)(=O)CCCF)C2=O)c1` (stereo not given), the cytotoxicity at 10 µM was -3.14%.

In the case of `Cc1csc(CN2CC[C@H]3C[C@H](c4nnc(C)[nH]4)O[C@@H]3C2)n1`, the cytotoxicity at 10 µM is -19.6%.

`CCN(CC)C(=O)CSc1nc2cc(C)nc-2c(O)n1CC`: the cytotoxicity at 10 µM is 6.58%.

`CN(C)C(=O)COCC1CN(Cc2ccco2)Cc2ncn(C)c21` (stereo not given): the cytotoxicity at 10 µM was -7.86%.

Regarding `CNC(=O)C1(CCCc2ccccn2)CN(Cc2nccn2C)C1`, the cytotoxicity at 10 µM is -1.23%.

As for `CC(C)C[C@H](N)c1nnc(SCC(=O)Nc2ccc(Br)cc2)o1`, the cytotoxicity at 10 µM was -4.99%.

As to `CN1C[C@@H](C(=O)N2CCCOCC2)[C@@]2(CCc3ccccc3C(=O)N2)C1`, the cytotoxicity at 10 µM amounted to 8.64%.

For `CC(C)COc1cncc(NCC(O)c2ccco2)n1` (stereo not given), the cytotoxicity at 10 µM was -2.85%.

As for `Cc1cc(C)nc(Nc2cccc(C3CCCN(S(C)(=O)=O)C3)n2)n1` (stereo not given), the cytotoxicity at 10 µM is -9.62%.

Take `CNC(=O)c1cn(C(C)(C)C)c2ncccc12`: the cytotoxicity at 10 µM is -7.85%.

Turning to `Cc1nonc1NC(=O)C1SCCc2ccccc21` (stereo not given), the cytotoxicity at 10 µM was -3%.

`Cc1noc(C)c1CN1C[C@@H]2CCCO[C@@H]2[C@H](Nc2ccccn2)C1`: the cytotoxicity at 10 µM came out at 5.44%.

`Cc1cccc(C(=O)N2CC[C@@H]3[C@H]2CCC(=O)N3c2ccccc2)n1`: the cytotoxicity at 10 µM was -94.8%.

Regarding `COCC(=O)N1CCCC(c2cc(C(F)F)n3ncnc3n2)C1` (stereo not given), the cytotoxicity at 10 µM was -8.43%.

On to `COCC1Cn2nnc(-c3cnn(C)c3)c2CN1Cc1ccc(C)s1` (stereo not given), for which the cytotoxicity at 10 µM was -10.5%.

Regarding `CNc1nc(C)c(C(=O)N2CCCCC2CCN2CCOCC2)s1` (stereo not given), the cytotoxicity at 10 µM was -2.06%.

`COC(=O)c1sc2nc3c(c(C(F)(F)F)c2c1N)CN(C(C)=O)CC3`: the cytotoxicity at 10 µM was -8.18%.

In the case of `Cc1ccccc1CC(=O)N1C[C@@H](O)[C@H](N2CCOCC2)C1`, the cytotoxicity at 10 µM was -4.05%.

As to `Cn1cccc1C(O)CNS(=O)(=O)Cc1ccccc1` (stereo not given), the cytotoxicity at 10 µM is -37.1%.

As to `CCc1nnc(N2C[C@@H](CN(C)CCO)[C@@H](CO)C2)s1`, the cytotoxicity at 10 µM is -5.61%.

For `Cc1nc(CN2CCCC(NCCCOc3ccc(F)cc3)C2)no1` (stereo not given), the cytotoxicity at 10 µM was -7.03%.

As for `O=C(COc1ccccc1F)NCC(O)(c1ccccc1)C1CC1` (stereo not given), the cytotoxicity at 10 µM is -3.68%.

In the case of `CN(C)c1ccc(CC(=O)N2CCOCC(O)C2)cc1` (stereo not given), the cytotoxicity at 10 µM was 13.3%.

On to `Cc1cc(-c2cnn(CCNC(=O)c3snnc3C)c2C2CC2)on1`, for which the cytotoxicity at 10 µM was -7.16%.

Regarding `CN(C)C(=O)CCCNc1ncc2c(n1)CCN2c1ccccc1`, the cytotoxicity at 10 µM is 2.29%.

`O=C(COc1coc(CN2CCCCC2)cc1=O)Nc1ccccc1Cl`: the cytotoxicity at 10 µM is 3.72%.

Consider `CC(C)CN1CC[C@H](c2nnc(COc3ccc(F)cc3)o2)C1`, for which the cytotoxicity at 10 µM was -1.81%.

Regarding `CC(C)N(C)[C@@H]1CCN(Cc2ccoc2)[C@H]1Cc1ccccc1`, the cytotoxicity at 10 µM is -2.57%.

With `COc1cc(CN)c(OC)c2c1OCO2`, the cytotoxicity at 10 µM is -1.29%.

Take `CCOCCNC(=O)CCC1CCCO1` (stereo not given): the cytotoxicity at 10 µM is -122%.

Regarding `Cc1ncc(CNC(=O)NCC(C)Oc2ccccc2F)s1` (stereo not given), the cytotoxicity at 10 µM was -7.16%.

For `O=C1CO[C@H]2CN(C3CCOCC3)C[C@H]2N1Cc1ccccn1`, the cytotoxicity at 10 µM is 0.566%.

On to `CC1(C)OCC2(CO1)CN(C(=O)c1cccc3ccccc13)C2`, for which the cytotoxicity at 10 µM was -7.81%.

As to `Cc1ccc(F)cc1NC(=O)c1[nH]ncc1Br`, the cytotoxicity at 10 µM came out at 15.7%.

As to `CCN1C(=O)C2(CCCCC2)NC1c1cc(C#N)n(C)c1C` (stereo not given), the cytotoxicity at 10 µM came to 4.59%.

`Cc1noc([C@@H]2C[C@@H]3CCN(c4nnc(C)s4)C[C@H]3O2)n1`: the cytotoxicity at 10 µM was found to be 5.35%.

For `NC(=O)C1=NC2=NS(=O)(=O)c3ccccc3N2N1Cc1ccccc1Cl`, the cytotoxicity at 10 µM is -10.9%.

`CCS(=O)(=O)N1CCc2ccc(NC(=O)Nc3ccc(F)cc3F)cc21`: the cytotoxicity at 10 µM is 51.2%.

As to `CN(C)S(=O)(=O)c1csc(C(=O)N2CCC(C(N)=O)CC2)c1`, the cytotoxicity at 10 µM was -46.5%.

Consider `O=C1NCC2(CCC(C(=O)N3CCC(O)CC3)CC2)Oc2ccccc21` (stereo not given), for which the cytotoxicity at 10 µM is -21.7%.

Consider `Cc1nc(NC(=O)OC(C)(C)C)sc1C(N)=O`, for which the cytotoxicity at 10 µM was -14.4%.

In the case of `Cc1[nH]n(-c2ccccc2)c2nnc(N)c1-2`, the cytotoxicity at 10 µM stood at 12.4%.

For `COCc1nc(CN2CCN(c3ccc(OC)cc3)C(=O)C2C)no1` (stereo not given), the cytotoxicity at 10 µM turned out to be 3.35%.

`COCCN1C[C@@H]2CN(Cc3cccc(C)n3)C[C@@H]2C1=O`: the cytotoxicity at 10 µM was 6.66%.

For the compound `Cc1cc(C)n(CC(C)CNC(=O)NCc2csc(C)n2)n1` (stereo not given), the cytotoxicity at 10 µM was determined as 11%.

In the case of `CN(C)C(=O)CO[C@@H]1CN(Cc2ccccc2)[C@@H]2CCCO[C@@H]21`, the cytotoxicity at 10 µM amounted to 3.09%.

For the compound `O=C(C1CCOC1)N1CCC2(CCCNC2)CC1` (stereo not given), the cytotoxicity at 10 µM is -1.74%.

For the compound `Cc1cc(C(=O)N2CCCC2c2noc(C)n2)[nH]n1` (stereo not given), the cytotoxicity at 10 µM was -18.7%.

Regarding `Cc1cc(CNCC2Cn3nnc(C)c3CO2)oc1C` (stereo not given), the cytotoxicity at 10 µM was 6.65%.

As to `O=C1CCC2(CCN(CCSc3ccccc3)CC2)CN1CCCO`, the cytotoxicity at 10 µM worked out at 2.09%.

Take `COCC(=O)N1C[C@H]2CC[C@@]3(N=C(c4ccccc4)NC3=O)[C@H]2C1`: the cytotoxicity at 10 µM was found to be 3.83%.

Take `Cc1nc2ccc(C(=O)N3CCn4c(nnc4C4CC4)C3)cc2nc1C`: the cytotoxicity at 10 µM was -3.22%.

Regarding `O=C(NCC(=O)N1CCCC1Cc1cccc(F)c1)c1ccccn1` (stereo not given), the cytotoxicity at 10 µM was -8.51%.

Turning to `Cc1c(C(=O)OCC2CC(=O)N(c3ccccc3)C2)cnn1C(C)C` (stereo not given), the cytotoxicity at 10 µM is -3.52%.

Take `COCC1CC2(CCN(C(C)=O)CC2)CN1Cc1csc(C)n1` (stereo not given): the cytotoxicity at 10 µM was 9.19%.

Regarding `Cc1ccc(C(CNCc2cccn2C)N2CCOCC2)s1` (stereo not given), the cytotoxicity at 10 µM came to 14.9%.

On to `COc1ncc(CN2CCOC(Cc3cccc4ccccc34)C2)cn1` (stereo not given), for which the cytotoxicity at 10 µM was -3.94%.

Regarding `Cc1noc([C@H]2COC[C@H]3CN(C(=O)Cc4ccccc4F)C[C@H]32)n1`, the cytotoxicity at 10 µM was -8.52%.

Consider `O=C1NCC[C@]12CN(Cc1ccco1)C[C@H]2c1ccccc1`, for which the cytotoxicity at 10 µM was -139%.

For the compound `C[C@@H]1CN(C(=O)CCN2CCCC2)CC[C@@]1(O)C1CCOCC1`, the cytotoxicity at 10 µM was -5.15%.

With `Cc1cc(CN2CCCC(NS(C)(=O)=O)C2)ccc1-n1cncn1` (stereo not given), the cytotoxicity at 10 µM amounted to 3.78%.

`O=C(NCc1ccc(Cl)cc1)C1=NOC2(CCNC2)C1` (stereo not given): the cytotoxicity at 10 µM is -4.21%.

As for `CNc1cc(-c2nc(CCN3CCCC3=O)no2)ccn1`, the cytotoxicity at 10 µM turned out to be 7.46%.

In the case of `CCCN1CCc2[nH]cnc2C12CCN(C(=O)Cn1ccnc1C)CC2`, the cytotoxicity at 10 µM worked out at 13.7%.

With `O=C(Cc1cccnc1)N1CCC(c2nnc(-c3ccccn3)o2)CC1`, the cytotoxicity at 10 µM was 0.91%.

As for `Cc1ccc(-n2cc(C(=O)NCC(C)Cn3cccn3)nn2)cc1` (stereo not given), the cytotoxicity at 10 µM was -46.2%.

As to `Cc1sc(C(=O)N(C)S(C)(=O)=O)cc1-c1ccc(F)cc1`, the cytotoxicity at 10 µM came out at 0.269%.

Take `CC(=O)c1ccc(NC(=O)C(NC(=O)Nc2ccccc2)C(C)C)cc1` (stereo not given): the cytotoxicity at 10 µM is -0.719%.
